Most compounds without a hit are left out; they make up all but 4.5% or so of the library.
OX1R antag-1: OX1R (human) antagonism. 1.8% of 330,000 active. O43613. AID 485270. OX1R-expressing cells, FRET antagonist read-out. inhibition, % at 6.6 µM; in the data active = inhibition mostly above about 38%, no sharp cut-off; inactive = mostly below about 40%
CHO parental Ca: counter-screen for OX1R antagonists: effect in parental CHO cells; AID 463079; parental CHO-K1, ATP-induced calcium, Fluo-8 fluorescence; inhibition, % at 5.6 µM; 0.63% of 330,000 active;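 active = inhibition above that plate's mean sample inhibition plus 3 SD, cut at about 26% in these data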
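Material – parental CHO cells · Reagent – ATP stimulus · Compound – single nominal dose of 5.6 µM per compound · Detection – Fluo-8 fluorescence · Read-out basis – percent inhibition of calcium signal · Controls – ATP-challenged DMSO wells low, unchallenged DMSO wells high · Repeats – no replicates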
TAAR1 ag: agonists of human TAAR1; CHO RD-HGA16 TAAR1, Fluo-8 calcium fluorescence; vehicle wells 0%, saturating PEA agonist 100%; activation, % at 3 µM; 0.99% of 360,000 active;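 active = activation above the mean activation of all test compounds in the run plus 3 SD, cut at about 38% in these data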
Target sequence (Q96RJ0 whole entry, looked up): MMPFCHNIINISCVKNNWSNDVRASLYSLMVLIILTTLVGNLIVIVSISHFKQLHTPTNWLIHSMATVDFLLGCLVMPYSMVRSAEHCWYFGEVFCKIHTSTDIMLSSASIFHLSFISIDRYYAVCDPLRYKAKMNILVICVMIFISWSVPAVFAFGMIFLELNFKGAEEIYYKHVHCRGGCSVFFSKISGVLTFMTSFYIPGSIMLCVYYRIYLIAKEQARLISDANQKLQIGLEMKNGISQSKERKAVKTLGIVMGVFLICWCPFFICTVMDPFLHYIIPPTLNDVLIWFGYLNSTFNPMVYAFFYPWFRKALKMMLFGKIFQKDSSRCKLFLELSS
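Assay system: CHO-derived RD-HGA16 cells with stable Gα16 and human TAAR1; timing: 17-24 h seeding, 75 min 37 °C dye, 30 min RT; read-out: % activation from peak over basal fluorescence ratio, DMSO-to-PEA scaled; measured by: kinetic Fluo-8 calcium fluorescence; benchmarks: low control DMSO, high control PEA (EC100); doses: 3 µM single concentration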
GPR7 antag: blocks human GPR7 receptor signaling; AID 1861; P48145; inhibition, % at 4.4 µM; 1.1% of 290,000 active; GPR7-expressing cells, fluorescence antagonist assay; in the data active = inhibition above about 16%, passing the limit was not always enough;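 also: cells stimulated with the agonist NPW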
OX1R antag-2: antagonists of human orexin 1 receptor; O43613; CHO/OX1R cells, Fluo-8 calcium fluorescence, orexin A; inhibition, % at 5 µM; 0.43% of 330,000 active;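 active = inhibition above its plate's threshold, mean inhibition of all tested compounds on the plate plus 3 SD, cut at about 37% in these data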
TAAR1 antag: human TAAR1 antagonism; inhibition, % at 3 µM; Q96RJ0; AID 624466; 1.5% of 360,000 active; CHO RD-HGA16 TAAR1, Fluo-8 calcium fluorescence, antagonist;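 active = inhibition above a per-plate cutoff, the mean inhibition of test compounds on that plate plus 3 SD, cut at about 49% in these data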
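Material: RD-HGA16 CHO cells with stable hTAAR1 and Gα16; Dosing: single nominal final test compound concentration of 3 µM; Schedule: seeding 17-24 h prior, 75-min 37 °C, 30-min RT dye loading; Detection: kinetic Fluo-8 calcium fluorescence measurement; Measure: % inhibition from peak post-agonist over basal fluorescence ratio; Benchmarks: vehicle and agonist controls.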
A number is an active result; n = inactive; x = not tested or not shown.

SMILES | OX1R antag-1 | CHO parental Ca | TAAR1 ag | GPR7 antag | OX1R antag-2 | TAAR1 antag
COC(=O)C[C@H]1CC[C@@H](NC(=O)Nc2c(C)noc2C)[C@@H](CO)O1 | x | x | n | x | x | n
CCOC(=O)c1c(-c2ccccc2)oc2ccc(OC(C)=O)cc12 | 64 | n | n | n | n | n
Cc1cncn1CCc1nc2c3ccccc3nc(SCC(=O)Nc3cccc(Cl)c3)n2n1 | n | n | n | n | n | n
COc1ccccc1N1CCN(/N=C\c2sccc2C)CC1 | n | n | n | n | n | n
Cn1cc(C(=O)N/N=C/c2ccc([N+](=O)[O-])cc2)c2ccccc21 | n | n | n | n | n | n
Cc1ccc2c(c1)C(=NC1CCCCC1)c1cc3ccccc3nc1-2 | 75 | n | n | n | n | n
O=C(Nc1ccc(F)cc1)c1nn(-c2ccccc2)c(=O)cc1Cl | x | x | n | 46.2 | x | n
COc1cccc(/C=N/NC(=O)c2ccc(OCc3cccc(Br)c3)cc2)c1 | n | n | n | n | n | 52
CCOC(=O)Cc1nnc(NC(=O)COc2ccc(OC)cc2)s1 | n | n | n | n | n | n
COCCNC(=O)C(=O)NCC1OCCN1S(=O)(=O)c1cc(F)ccc1F (stereo unspecified) | n | n | n | n | n | n
COc1ccccc1C(=O)C1Nc2ccccc2-c2nnc(SC)nc2O1 (stereo unspecified) | 50 | n | n | n | n | n
Cc1ccnc(NC(=O)COc2ccc(Cl)cc2)n1 | n | n | n | 19 | n | n
COc1cc([N+](=O)[O-])cc(/C=N/NC(=O)CC#N)c1O | x | x | x | n | x | x
N#Cc1c(-c2ccco2)cc(-c2ccccn2)nc1N | 73.5 | n | n | n | n | n
O=C(c1cc2nc(-c3ccccc3)cc(C(F)(F)F)n2n1)N1CCN2CCCC2C1 (stereo unspecified) | n | n | n | n | n | n
CCCC(=O)Nc1ccc(NC(=S)NC(=O)c2ccccc2[N+](=O)[O-])cc1 | n | n | n | n | n | n
Oc1ccccc1-c1cc(-c2cccc(F)c2)n[nH]1 | 41 | n | n | n | n | n
O=C(Nc1ncn[nH]1)c1ccc([N+](=O)[O-])cc1[N+](=O)[O-] | 53 | n | n | n | n | n
CNC(=O)C1CCCN1S(=O)(=O)c1ccc(OC)cc1 (stereo unspecified) | n | n | n | n | n | n
COC(=O)c1cccc(NC(=O)/C=C/c2cccc([N+](=O)[O-])c2)c1 | n | n | n | n | n | n
CC(OCC(O)CNCC1COc2ccccc2O1)c1ccc(Cl)cc1 (stereo unspecified) | n | n | n | n | n | n
O=C(COc1ccccc1F)N1N=C(c2cccs2)CC1c1ccco1 (stereo unspecified) | x | x | n | x | x | n
COc1ccc(Nc2ncccc2C(=O)Nc2ccccc2)cc1 | n | 50 | n | n | n | n
CC1(Cc2ccc(C(F)(F)F)o2)C(=O)Nc2cc(-c3ccc(F)cc3F)ccc21 (stereo unspecified) | x | x | n | x | x | n
C=CCn1c2ccccc2c2nnc(SCCCn3c(=O)[nH]c4ccccc43)nc21 | x | x | n | n | x | 56
SMILES | OX1R antag-1 | CHO parental Ca | TAAR1 ag | GPR7 antag | OX1R antag-2 | TAAR1 antag
O=C(C1CCN(S(=O)(=O)c2cccc3nsnc23)CC1)N1CC=C(c2ccccc2)CC1 | n | n | n | n | n | 56
COc1ccc(CCC(=O)OCC(=O)NC2CCCC2)cc1OC | x | x | n | x | x | n
CC1CCC(NC(=O)CSc2nncs2)CC1 (stereo unspecified) | n | n | n | x | n | n
Cc1ccc(CNC(=O)CSc2ccc(-c3cccs3)nn2)cc1 | 51 | n | n | n | n | n
CCOC(=O)C1CCN(c2ncnc3c2oc2ccccc23)CC1 | 61.8 | n | n | n | n | n
CCC(=O)Nc1ccc2nc3c(=O)[nH]c(=S)[nH]c3nc2c1 | 65 | n | n | n | n | n
